{"data": "Results of several laboratories", "target": "Mu-type opioid receptor (Oprm1, Rattus norvegicus, UniProt P33535)", "note": "Lines come from different studies, so protocols differ."}
{"Compound": "Oc1cccc([C@@]23CCC[C@@H]([C@@H]2O)N(CC=Cc2ccccc2)CC3)c1", "test": "ligand displacement, radioligand", "Ki": "25 nM"}
{"Compound": "Cc1cc(O)cc(C)c1C[C@H](C)C(=O)N[C@@H]1C/C=C\\CC[C@@H](C(N)=O)NC(=O)[C@H](Cc2ccccc2)NC(=O)[C@H](Cc2ccccc2)NC1=O", "test": "ligand displacement, radioligand", "setting": "cell membranes", "Ki": "7.44 nM"}
{"Compound": "Cc1cc(O)cc(C)c1C[C@H](N)C(=O)N[C@H](C)C(=O)NCC(=O)N[C@@H](Cc1ccc(Cl)cc1)C(=O)N(C)CCC[C@@]1(c2ccc(F)cc2)OCc2cc(C#N)ccc21", "test": "cell-free assay", "Ki": "12 nM"}
{"Compound": "Cc1cccc(C)c1C[C@H](NC(=O)[C@@H](CCCNC(=N)N)NC(=O)[C@@H](N)Cc1c(C)cc(O)cc1C)C(=O)N[C@@H](CCCCN)C(N)=O", "test": "ligand displacement, radioligand", "setting": "cell membranes", "Ki": "0.00935 nM"}
{"Compound": "Cc1cc(O)cc(C)c1C[C@H](N)C(=O)N1CCc2ccc(Cc3ccc([N+](=O)[O-])cc3)cc2C1", "test": "ligand displacement, radioligand", "setting": "cell membranes", "Ki": "2.6 nM"}
{"Compound": "Cc1cc(O)cc(C)c1C[C@H](N)C(=O)N[C@H](CCCNC(=N)N)C(=O)N[C@@H](Cc1c[nH]c2ccccc12)C(=O)N[C@@H](CCCCN)C(N)=O", "test": "ligand displacement, radioligand", "setting": "cell membranes", "Ki": "0.0991 nM"}
{"Compound": "Cc1cc(O)cc(C)c1C[C@H](N)C(=O)N1CCc2ccc(Cc3ccccc3[N+](=O)[O-])cc2C1", "test": "ligand displacement, radioligand", "setting": "cell membranes", "Ki": "10 nM"}
{"Compound": "Cc1cc(O)cc(C)c1C[C@H](N)C(=O)N1Cc2ccccc2CC1C(=O)NCC(=O)NC(Cc1ccc(Cl)cc1)C(=O)N(C)CCC[C@@]1(c2ccc(F)cc2)OCc2cc(C#N)ccc21 (stereo in doubt)", "test": "cell-free assay", "Ki": "35 nM"}
{"Compound": "C[C@@H](NC(=O)[C@@H](N)Cc1ccc(O)cc1)C(=O)NCC(=O)N[C@H](CC(=O)NNC(=O)C[C@H](Cc1ccccc1)NC(=O)CNC(=O)[C@@H](C)NC(=O)[C@@H](N)Cc1ccc(O)cc1)Cc1ccccc1", "test": "ligand displacement, radioligand", "Ki": "1.1 nM"}
{"Compound": "C[C@@H](NC(=O)[C@@H](N)Cc1ccc(O)cc1)C(=O)NCC(=O)N[C@@H](Cc1ccc(Cl)cc1)C(=O)N(C)CCC[C@@]1(c2ccc(F)cc2)OCc2cc(C#N)ccc21", "test": "cell-free assay", "Ki": "7 nM"}
{"Compound": "Cc1cc(O)cc(C)c1C[C@H](N)C(=O)N1CCc2ccc(Cc3ccccc3N)cc2C1", "test": "ligand displacement, radioligand", "setting": "cell membranes", "Ki": "2.1 nM"}
{"Compound": "Cc1cc(O)cc(C)c1C[C@H](C)C(=O)N[C@@H]1CCCCC[C@@H](C(N)=O)NC(=O)[C@H](Cc2ccccc2)NC(=O)[C@H](Cc2ccccc2)NC1=O", "test": "ligand displacement, radioligand", "setting": "cell membranes", "Ki": "18.3 nM"}
{"Compound": "N=C(N)NCCC[C@@H]1NC(=O)[C@H](Cc2ccc(O)cc2)NC(=O)[C@@H](CCCCN)NC(=O)[C@@H](Cc2ccccc2)NC1=O", "test": "ligand displacement, radioligand", "setting": "cell membranes", "Ki": "171 nM"}
{"Compound": "Cc1cccc(Cc2ccc3c(c2)CN(C(=O)[C@@H](N)Cc2c(C)cc(O)cc2C)CC3)c1", "test": "ligand displacement, radioligand", "setting": "cell membranes", "Ki": "3.1 nM"}
